Screening data: PubChem, several laboratories
Rad51 HR inh – Rad51 (human) homologous recombination inhibition; Q06609; hRad51 DNA strand exchange, fluorescence dequenching; inhibition, % at 10 µM; hit rate 0.085% among 200,000;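 active = inhibition above 40% at the single screening dose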
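Test system: preformed human Rad51 ssDNA filaments. Compound dosing: single dose, 10 µM final compound. Incubation: filaments 15 min 37 °C, then compound 30 min. Technique: FRET fluorescence dequenching, excitation 485 nm, emission 520 nm. Read-out basis: percent inhibition from fluorescence, normalised to plate control and blank means. Benchmarks: plate controls and plate blanks.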
Bim-Bcl-XL – disrupts Bim peptide binding to human Bcl-XL | bead flow cytometry, fluorescence | AID 1007 | hit rate 0.04% among 190,000 | inhibition, % at 10 µM
Target sequence (Q07817 whole entry, looked up): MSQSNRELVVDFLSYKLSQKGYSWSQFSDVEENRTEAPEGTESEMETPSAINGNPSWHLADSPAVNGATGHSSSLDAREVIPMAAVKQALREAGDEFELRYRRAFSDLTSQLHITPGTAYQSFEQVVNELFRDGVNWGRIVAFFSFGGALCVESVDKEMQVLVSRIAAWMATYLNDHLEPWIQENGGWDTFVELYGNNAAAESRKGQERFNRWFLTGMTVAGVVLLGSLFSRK
Bim-Bcl-W – human Bim-Bcl-W interaction inhibition; hit rate 0.02% among 190,000; bead-based flow cytometry, Bim peptide-Bcl-W binding; Q92843; inhibition, % at 10 µM;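 note: higher means less fluorescent Bim peptide bound to Bcl-W beads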
Target sequence (Q92843 whole entry, looked up): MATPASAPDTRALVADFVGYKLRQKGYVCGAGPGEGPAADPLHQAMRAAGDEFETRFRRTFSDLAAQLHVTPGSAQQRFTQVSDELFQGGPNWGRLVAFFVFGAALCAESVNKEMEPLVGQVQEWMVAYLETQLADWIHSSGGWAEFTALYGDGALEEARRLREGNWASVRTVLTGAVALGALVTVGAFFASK
Bim-Bcl-2 – human Bim-Bcl-2 interaction inhibition; P10415; Bead-based flow cytometry, Bim peptide-Bcl-2 binding; inhibition, % at 10 µM; hit rate 0.06% among 190,000; AID 950; in the data active = inhibition above about 40%; inconclusive = no clear call, values can overlap the other calls
Bim-Bfl-1 – human Bim-Bfl-1 interaction inhibition | Q16548 | Bead-based flow cytometry, Bim-Bfl-1 binding inhibition | inhibition, % at 10 µM | hit rate 0.12% among 190,000
Bcl-B Bim block – human Bim-Bcl-B interaction inhibition; AID 951; bead-based flow cytometry, Bim peptide-Bcl-B binding; hit rate 0.073% among 190,000; inhibition, % at 10 µM; Q9HD36
Each line names hits and unclear results; the compound was inactive in the other large screens. Most compounds without a hit are left out; they make up all but 0.23% or so of the library. Cut-off read from the data, not from the text of the source, unless noted: active = inhibition above about 40%.

Cc1ccc(C(=O)/C=C\C(=O)c2ccc(C)cc2)cc1	none
O=C1C(Nc2ccc(O)cc2)=C/C(=N/S(=O)(=O)c2cccs2)c2ccccc21	none (no result: Rad51 HR inh)
CNc1ccc(Br)cc(C(=O)/C=C/c2ccc(OC)cc2OC)c1=O	Bim-Bfl-1 41.0
Cc1nnc(SCC(=O)c2ccc(Cl)cc2)s1	Rad51 HR inh 40.5
O=C(NCCCN1CCN(CCCNC(=O)c2cc([N+](=O)[O-])ccc2Cl)CC1)c1cc([N+](=O)[O-])ccc1Cl	Bcl-B Bim block 78.0
CCOc1ccc(CNc2ccc(N3CCCC3)cc2)cc1	Bim-Bfl-1 42.0
Cc1[nH][nH]c(=O)c1C(c1c(C)[nH][nH]c1=O)c1cn(Cc2ccccc2Cl)c2ccccc12	none
COc1ccc(/C=C/C(=O)OCC(=O)c2c(N)n(C)c(=O)n(C)c2=O)c(OC)c1	none
O=C(NC1CCCCC1)c1cc([N+](=O)[O-])ccc1N1CCCCC1	Rad51 HR inh 118.2
COC(=O)CSc1nnc(CNC(=O)c2ccc(S(=O)(=O)N3CCOCC3)cc2)n1C	none
O=C1C2C3C=CC(C3)C2C(=O)N1c1cccc2cccnc12 (stereo unspecified)	none
CN1CCN(C2=C(Cl)C(=O)N(Cc3ccccc3)C2=O)CC1	Rad51 HR inh 52.4
O=C(CN(Cc1ccco1)C(=O)CCC(=O)Nc1nccs1)NCc1ccccc1	Rad51 HR inh 124.7, Bim-Bcl-2 inconclusive (no result: Bim-Bcl-XL, Bim-Bcl-W, Bim-Bfl-1, Bcl-B Bim block)
O=C(O)c1ccc(NC2=C/C(=N/S(=O)(=O)c3ccccc3)c3ccccc3C2=O)cc1	Bim-Bfl-1 47.0 (no result: Rad51 HR inh)
O=C1c2ccccc2C(=O)N1c1cccc2cccnc12	Bim-Bfl-1 40.0
O=C1c2ccccc2-c2onc3c(Oc4ccccc4)cc(O)c1c23	Bim-Bfl-1 43.0 (no result: Rad51 HR inh)
COc1cccc(NC(=O)N2CCN(S(C)(=O)=O)CC2)c1	none
COc1cc(N=c2ssnc2Cl)c(OC)cc1Cl	none
Cc1ccc(CNc2ccc3c(c2)OCO3)cc1	Bim-Bfl-1 40.0
O=C(O)CC/C(=C\c1ccccc1[N+](=O)[O-])c1nc2ccccc2s1	none
Cc1cccn2c(=O)c3cc(C(N)=S)c(=N)n(CCCN4CCOCC4)c3nc12	Bim-Bfl-1 50.0, Bcl-B Bim block 48.0
CN(C(=O)c1ccc(C#N)cc1)c1nnc(-c2cnccn2)s1	none (no result: Bim-Bcl-XL, Bim-Bcl-W, Bim-Bcl-2, Bim-Bfl-1, Bcl-B Bim block)
O=C(COc1ccc(Br)cc1CNC1CCCCC1)NCCc1ccccc1	Bim-Bcl-2 78.0, Bim-Bfl-1 54.0, Bcl-B Bim block 67.0
COc1cccc(NC(=O)c2oc3ccccc3c2NC(C)=O)c1	Rad51 HR inh 112.3
CNc1ccc(Br)cc(C(=O)/C=C/c2cccc(OC)c2)c1=O	none
COc1ccc(Cl)cc1-n1c(C)cc(C(=O)O)c1C	none
CC(/C=C/C(=O)c1ccc(C)cc1)=C\c1ccccc1	Bim-Bcl-XL 48.0, Bim-Bfl-1 47.0 (no result: Rad51 HR inh)
COc1ccc(OC)c(N=c2ssnc2Cl)c1	Bim-Bfl-1 41.0
COCC(=O)Nc1c(C(=O)Nc2cccc(OC)c2)oc2ccccc12	none
O=C(O)CC/C(=C\c1cc([N+](=O)[O-])ccc1Cl)c1nc2ccccc2s1	Bim-Bcl-XL 40.0
COC(=O)c1cc(OC)c(OC)cc1NC(=O)Nc1cccc(C(C)=O)c1	Bim-Bcl-2 85.0, Bim-Bfl-1 62.0, Bcl-B Bim block 77.0
COc1ccc(Cl)cc1-n1c(C)cc(C=O)c1C	Bim-Bcl-2 86.0, Bim-Bfl-1 62.0, Bcl-B Bim block 84.0
CCCOc1ccccc1N/C(=N/c1nc(C)cc(C)n1)NC(=O)COc1ccc(OC)cc1	Rad51 HR inh 96.7
COc1cc(CNc2ccc(N3CCCC3)cc2)cc(Cl)c1OC	Bim-Bfl-1 48.0
Cc1ccc(-c2ccc(CCC(=O)O)n2NC(=O)c2cccs2)cc1	Bim-Bcl-2 92.0 (no result: Bim-Bfl-1, Bcl-B Bim block)
COc1ccc(N2CCN(S(=O)(=O)c3cnc[nH]3)CC2)cc1	none (no result: Bim-Bcl-XL, Bim-Bcl-W, Bim-Bcl-2, Bim-Bfl-1, Bcl-B Bim block)
COc1ccc(Sc2ccccc2CN(C)C)cc1OC	none
CNCc1ccccc1Sc1ccc(O)c(O)c1	Bim-Bfl-1 46.0
COc1cccc(N2[C@@H](CC(=O)O)c3cc(C(F)(F)F)ccc3S2(=O)=O)c1	none (no result: Bim-Bcl-XL, Bim-Bcl-W, Bim-Bcl-2, Bim-Bfl-1, Bcl-B Bim block)
COc1ccccc1C(=O)C1CCCN(C(=O)c2cn3cc(Cl)ccc3n2)C1 (stereo unspecified)	none
COc1cccc(NC(=O)N2CCCC2)c1	Rad51 HR inh 42.5
O=C(NCCc1cccc(Cl)c1)c1cc([N+](=O)[O-])ccc1Cl	none
Cc1onc(-c2c(Cl)cccc2Cl)c1C(=O)Nc1ccc(Cl)cn1	none (no result: Bim-Bcl-XL, Bim-Bcl-W, Bim-Bcl-2, Bim-Bfl-1, Bcl-B Bim block)
